# Results taken from ChEMBL document CHEMBL3286193, “Discovery of a series of 2,5-diaminopyrimidine covalent irreversible inhibitors of Bruton's tyrosine kinase with in vivo antitumor activity” (J Med Chem, 2014).
# Active and inactive are the calls of the source. The rule behind the calls is not given here.
# Experiments:
# [1] = Clearance in mouse liver microsomes by LC-MS/MS analysis; assay type: ADME; settings: read-out: CLH
# Method in brief: (§1)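 Liver microsomes incubated with compound and NADPH at 37 °C. Samples taken at several time points, centrifuged, and supernatants analyzed by LC−MS/MS. t1/2 and CL calculated by first-order kinetics. Testosterone, propranolol and clozapine served as positive controls.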
# [2] = target: T1, Tyrosine-protein kinase BTK (Homo sapiens, UniProt Q06187); test: Irreversible inhibition of Btk phosphorylation at Tyr551 in human Ramos cells at 1 uM incubated for 1 hr followed by compound washout with fresh media measured after 2 hrs by Western blot analysis; assay type: cell-based
# T1 sequence (Q06187 whole entry): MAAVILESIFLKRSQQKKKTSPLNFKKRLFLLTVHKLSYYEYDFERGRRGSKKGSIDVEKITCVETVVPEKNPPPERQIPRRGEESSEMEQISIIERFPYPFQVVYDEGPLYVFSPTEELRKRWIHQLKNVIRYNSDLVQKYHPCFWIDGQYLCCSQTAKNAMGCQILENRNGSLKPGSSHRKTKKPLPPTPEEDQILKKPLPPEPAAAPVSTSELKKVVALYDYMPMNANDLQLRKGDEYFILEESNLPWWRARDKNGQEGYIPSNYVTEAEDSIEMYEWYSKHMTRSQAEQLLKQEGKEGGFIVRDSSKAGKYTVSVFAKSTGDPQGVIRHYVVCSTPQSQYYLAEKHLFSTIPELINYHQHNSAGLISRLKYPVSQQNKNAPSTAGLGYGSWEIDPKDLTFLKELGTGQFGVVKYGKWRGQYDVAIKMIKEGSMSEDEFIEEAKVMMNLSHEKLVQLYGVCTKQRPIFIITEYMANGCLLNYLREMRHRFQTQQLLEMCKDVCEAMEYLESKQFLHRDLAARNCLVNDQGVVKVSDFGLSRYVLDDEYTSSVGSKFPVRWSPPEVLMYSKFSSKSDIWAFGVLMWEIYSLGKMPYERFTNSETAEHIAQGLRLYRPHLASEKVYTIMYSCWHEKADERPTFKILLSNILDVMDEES
# Method in brief: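 Ramos cells (5 × 10⁵) seeded overnight, treated with compound 1 h, then washed out with fresh media for 2 h. Cells stimulated with goat anti-human IgM for 3−5 min, lysed by boiling in SDS buffer, and Btk Tyr551 phosphorylation assessed by Western blot.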
# [3] = Half life in mouse liver microsomes by LC-MS/MS analysis; assay type: ADME; method in brief: as §1
# [4] = target: Receptor tyrosine-protein kinase erbB-2 (Homo sapiens, UniProt P04626); test: Inhibition of HER2 (unknown origin) after 1 hr by HTRF assay
# Sequence of Receptor tyrosine-protein kinase erbB-2 (P04626 whole entry): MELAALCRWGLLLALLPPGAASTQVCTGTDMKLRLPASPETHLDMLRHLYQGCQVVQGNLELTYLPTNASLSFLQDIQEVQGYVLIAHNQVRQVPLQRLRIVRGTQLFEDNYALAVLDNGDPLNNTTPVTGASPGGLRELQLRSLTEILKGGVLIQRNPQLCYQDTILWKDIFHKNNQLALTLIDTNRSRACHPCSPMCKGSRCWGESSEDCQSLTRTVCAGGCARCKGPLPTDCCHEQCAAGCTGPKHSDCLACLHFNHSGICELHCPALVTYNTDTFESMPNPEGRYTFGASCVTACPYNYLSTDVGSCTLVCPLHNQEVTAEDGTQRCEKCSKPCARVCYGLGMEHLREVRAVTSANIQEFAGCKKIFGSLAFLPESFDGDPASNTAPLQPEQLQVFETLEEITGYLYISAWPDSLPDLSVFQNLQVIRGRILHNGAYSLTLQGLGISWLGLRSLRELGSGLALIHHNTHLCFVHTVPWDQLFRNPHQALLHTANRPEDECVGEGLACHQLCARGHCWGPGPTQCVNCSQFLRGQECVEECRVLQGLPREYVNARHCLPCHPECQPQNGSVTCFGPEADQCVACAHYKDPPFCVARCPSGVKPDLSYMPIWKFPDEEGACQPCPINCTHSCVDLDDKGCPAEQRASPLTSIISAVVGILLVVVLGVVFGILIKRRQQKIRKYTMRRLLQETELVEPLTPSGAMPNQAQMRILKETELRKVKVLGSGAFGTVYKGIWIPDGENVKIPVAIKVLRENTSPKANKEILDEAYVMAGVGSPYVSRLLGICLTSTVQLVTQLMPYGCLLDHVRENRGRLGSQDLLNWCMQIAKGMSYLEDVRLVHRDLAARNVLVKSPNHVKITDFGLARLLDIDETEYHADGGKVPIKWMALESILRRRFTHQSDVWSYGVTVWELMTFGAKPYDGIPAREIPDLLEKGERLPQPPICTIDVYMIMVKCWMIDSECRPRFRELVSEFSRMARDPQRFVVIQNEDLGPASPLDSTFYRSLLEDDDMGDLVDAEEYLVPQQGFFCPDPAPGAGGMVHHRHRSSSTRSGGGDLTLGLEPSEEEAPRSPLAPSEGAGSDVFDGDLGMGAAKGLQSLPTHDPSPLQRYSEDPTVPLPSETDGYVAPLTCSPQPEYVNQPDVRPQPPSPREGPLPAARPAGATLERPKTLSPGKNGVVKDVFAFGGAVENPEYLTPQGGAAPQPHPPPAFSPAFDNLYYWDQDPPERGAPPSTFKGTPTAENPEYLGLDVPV
# Method in brief: (§2)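 Recombinant kinases tested by HTRF KinEase protocol. Enzyme preincubated with inhibitor for a fixed 10 min. IC50 values are means of duplicates.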
# [5] = system: Liver microsomes (Mus musculus); test: Clearance in mouse liver microsomes by LC-MS/MS analysis
# [6] = Half life in ICR mouse at 1 mg/kg, iv by LC-MS analysis; assay type: ADME, organism-based; set-up: dose 1 mg/kg, route intravenous; settings: in vivo
# Method in brief: (§3)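 ICR mice (n = 3) given a single intravenous injection at 1 mg/kg. Blood sampled at various time points and analyzed by LC−MS to derive t1/2, CL and Vss.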
# [7] = target: T2, Epidermal growth factor receptor (Homo sapiens, UniProt P00533); test: Inhibition of EGFR (unknown origin) after 1 hr by HTRF assay
# T2 sequence (P00533 whole entry): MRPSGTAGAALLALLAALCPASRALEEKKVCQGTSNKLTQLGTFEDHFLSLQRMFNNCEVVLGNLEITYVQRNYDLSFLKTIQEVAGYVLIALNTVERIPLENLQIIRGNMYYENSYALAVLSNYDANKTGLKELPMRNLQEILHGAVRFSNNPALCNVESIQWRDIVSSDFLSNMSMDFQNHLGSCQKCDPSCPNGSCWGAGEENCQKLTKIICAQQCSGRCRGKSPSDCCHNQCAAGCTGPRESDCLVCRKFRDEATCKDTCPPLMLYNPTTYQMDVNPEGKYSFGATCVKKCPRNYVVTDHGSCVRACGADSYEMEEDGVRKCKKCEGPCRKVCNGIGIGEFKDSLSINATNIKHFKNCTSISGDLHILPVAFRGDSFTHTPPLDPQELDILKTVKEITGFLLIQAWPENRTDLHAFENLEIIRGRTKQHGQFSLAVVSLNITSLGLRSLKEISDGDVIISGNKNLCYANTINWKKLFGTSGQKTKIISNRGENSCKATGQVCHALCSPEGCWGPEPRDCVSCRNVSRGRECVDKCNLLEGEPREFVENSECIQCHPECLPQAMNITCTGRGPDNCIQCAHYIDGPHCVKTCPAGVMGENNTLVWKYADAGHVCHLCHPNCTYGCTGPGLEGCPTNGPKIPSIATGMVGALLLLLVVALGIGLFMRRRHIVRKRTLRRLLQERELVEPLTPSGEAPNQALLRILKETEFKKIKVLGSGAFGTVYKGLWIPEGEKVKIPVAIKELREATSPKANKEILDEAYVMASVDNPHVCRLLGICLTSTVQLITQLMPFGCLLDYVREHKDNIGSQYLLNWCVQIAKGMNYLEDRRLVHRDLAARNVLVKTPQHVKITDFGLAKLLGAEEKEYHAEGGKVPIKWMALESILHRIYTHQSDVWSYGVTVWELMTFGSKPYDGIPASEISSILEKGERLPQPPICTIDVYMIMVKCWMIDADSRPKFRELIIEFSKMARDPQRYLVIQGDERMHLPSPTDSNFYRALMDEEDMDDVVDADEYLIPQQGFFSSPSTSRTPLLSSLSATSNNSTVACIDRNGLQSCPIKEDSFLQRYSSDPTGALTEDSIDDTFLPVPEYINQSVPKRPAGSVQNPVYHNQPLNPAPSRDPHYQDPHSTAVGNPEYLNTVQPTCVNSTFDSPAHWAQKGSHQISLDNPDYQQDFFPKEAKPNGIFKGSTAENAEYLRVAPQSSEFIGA
# Method in brief: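 Commercial recombinant kinase, assayed in the HTRF KinEase format following the kit protocol. Enzyme and inhibitor were preincubated for a fixed 10 min before the reaction.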
# [8] = target: Tyrosine-protein kinase TXK (Homo sapiens, UniProt P42681); test: Inhibition of Rlk (unknown origin) after 1 hr by HTRF assay; method in brief: as §2
# Sequence of Tyrosine-protein kinase TXK (P42681 whole entry): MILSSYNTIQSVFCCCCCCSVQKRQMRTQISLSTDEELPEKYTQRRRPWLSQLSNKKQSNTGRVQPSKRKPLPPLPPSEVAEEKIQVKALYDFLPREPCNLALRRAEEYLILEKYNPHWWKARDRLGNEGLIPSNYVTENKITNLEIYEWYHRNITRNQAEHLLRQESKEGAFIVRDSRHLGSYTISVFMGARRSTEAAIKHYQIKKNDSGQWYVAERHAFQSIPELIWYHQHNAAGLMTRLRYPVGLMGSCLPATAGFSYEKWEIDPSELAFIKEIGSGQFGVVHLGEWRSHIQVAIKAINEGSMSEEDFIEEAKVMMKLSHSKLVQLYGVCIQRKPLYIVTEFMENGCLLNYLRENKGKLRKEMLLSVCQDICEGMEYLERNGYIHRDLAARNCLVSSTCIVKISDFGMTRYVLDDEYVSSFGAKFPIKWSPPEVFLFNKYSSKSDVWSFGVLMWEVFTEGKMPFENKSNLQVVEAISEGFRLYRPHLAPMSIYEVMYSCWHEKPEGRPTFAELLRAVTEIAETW
# [9] = Volume of distribution at steady state in ICR mouse at 1 mg/kg, iv by LC-MS analysis; assay type: ADME, organism-based; set-up: dose 1 mg/kg, route intravenous; settings: in vivo, read-out: Vdss; method in brief: as §3
# [10] = Cytotoxicity against human Pfeiffer cells assessed as growth inhibition after 72 hrs by CellTiter-Glo luminescent cell viability assay; assay type: functional
# Method in brief: (§4)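 Lymphoma cells seeded at 5000 cells/well, incubated 24 h, then exposed to compounds for 72 h. Viability read by CellTiter-Glo luminescence. GI50 from dose−response curves, mean of two or three independent experiments in triplicate.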
# [11] = target: T1, Tyrosine-protein kinase BTK; test: Inhibition of Btk (unknown origin) after 1 hr by HTRF assay; method in brief: as §2
# [12] = Cytotoxicity against human DOHH2 cells assessed as growth inhibition after 72 hrs by CellTiter-Glo luminescent cell viability assay; assay type: functional, DOHH-2; method in brief: as §4
# [13] = target: Receptor tyrosine-protein kinase erbB-4 (Homo sapiens, UniProt Q15303); test: Inhibition of HER4 (unknown origin) after 1 hr by HTRF assay; method in brief: as §2
# [14] = Cytotoxicity against human SU-DHL6 cells assessed as growth inhibition after 72 hrs by CellTiter-Glo luminescent cell viability assay; assay type: functional, SU-DHL-6; method in brief: as §4
# WSU-NHL = test: Cytotoxicity against human WSU-NHL cells assessed as growth inhibition after 72 hrs by CellTiter-Glo luminescent cell viability assay; assay type: functional; method in brief: as §4
# [15] = target: T1, Tyrosine-protein kinase BTK; test: Inhibition of Btk phosphorylation at Tyr551 in human Ramos cells after 1 hr by Western blot analysis; assay type: cell-based
# [16] = target: T1, Tyrosine-protein kinase BTK; test: Binding affinity to Btk kinase domain (387 to 659) (unknown origin) assessed as compound-protein covalent adduct formation at 1:3 protein to compound molar ratio at 4 degC after 1 hr by LC-MS analysis
# Method in brief: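 Btk kinase domain (residues 387−659, MW 32136) incubated with 3 equiv of compound at 4 °C for 1 h. Mass spectrometry of the intact protein checked for mass peak shift consistent with 1-to-1 protein−compound adducts.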
# [17] = target: Cytoplasmic tyrosine-protein kinase BMX (Homo sapiens, UniProt P51813); test: Inhibition of Bmx (unknown origin) after 1 hr by HTRF assay; method in brief: as §2
# [18] = Solubility of the compound in FaSSIF; assay type: ADME
# [19] = Clearance in ICR mouse at 1 mg/kg, iv by LC-MS analysis; assay type: ADME, organism-based; set-up: dose 1 mg/kg, route intravenous; settings: in vivo; method in brief: as §3
# [20] = target: Tyrosine-protein kinase JAK3 (Homo sapiens, UniProt P52333); test: Inhibition of Jak3 (unknown origin) after 1 hr by HTRF assay; method in brief: as §2
# [21] = Stability of the compound in FaSSIF assessed as compound remaining at 1 uM measured at 24 hrs by LC-MS analysis; assay type: ADME; settings: read-out: Stability
# Method in brief: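 Compound solutions in FaSSIF shaken at 350 rpm at 37 °C. Samples taken at 2, 6, 10 and 24 h and quantified by LC−MS as % remaining.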
# [22] = target: Tyrosine-protein kinase Tec (Homo sapiens, UniProt P42680); test: Inhibition of Tec (unknown origin) after 1 hr by HTRF assay; method in brief: as §2
# Sequence of Tyrosine-protein kinase Tec (P42680 whole entry): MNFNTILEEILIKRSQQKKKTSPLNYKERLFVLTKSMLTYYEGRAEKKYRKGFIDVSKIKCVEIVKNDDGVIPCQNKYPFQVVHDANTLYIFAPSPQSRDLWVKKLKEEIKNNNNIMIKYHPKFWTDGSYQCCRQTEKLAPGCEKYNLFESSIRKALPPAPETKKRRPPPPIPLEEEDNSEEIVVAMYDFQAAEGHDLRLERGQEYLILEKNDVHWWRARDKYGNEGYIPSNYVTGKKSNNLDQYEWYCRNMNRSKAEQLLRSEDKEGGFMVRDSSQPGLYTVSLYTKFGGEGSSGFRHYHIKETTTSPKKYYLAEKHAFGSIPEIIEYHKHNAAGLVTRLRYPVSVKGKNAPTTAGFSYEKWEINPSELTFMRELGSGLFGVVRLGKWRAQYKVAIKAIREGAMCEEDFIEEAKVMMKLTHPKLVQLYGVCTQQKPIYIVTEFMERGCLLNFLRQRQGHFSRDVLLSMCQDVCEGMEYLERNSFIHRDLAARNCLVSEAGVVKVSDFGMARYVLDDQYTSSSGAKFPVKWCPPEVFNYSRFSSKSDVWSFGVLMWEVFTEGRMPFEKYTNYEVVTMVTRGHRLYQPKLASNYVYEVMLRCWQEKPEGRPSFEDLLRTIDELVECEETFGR
# [23] = target: Tyrosine-protein kinase ITK/TSK (Homo sapiens, UniProt Q08881); test: Inhibition of Itk (unknown origin) after 1 hr by HTRF assay; method in brief: as §2
# Sequence of Tyrosine-protein kinase ITK/TSK (Q08881 whole entry): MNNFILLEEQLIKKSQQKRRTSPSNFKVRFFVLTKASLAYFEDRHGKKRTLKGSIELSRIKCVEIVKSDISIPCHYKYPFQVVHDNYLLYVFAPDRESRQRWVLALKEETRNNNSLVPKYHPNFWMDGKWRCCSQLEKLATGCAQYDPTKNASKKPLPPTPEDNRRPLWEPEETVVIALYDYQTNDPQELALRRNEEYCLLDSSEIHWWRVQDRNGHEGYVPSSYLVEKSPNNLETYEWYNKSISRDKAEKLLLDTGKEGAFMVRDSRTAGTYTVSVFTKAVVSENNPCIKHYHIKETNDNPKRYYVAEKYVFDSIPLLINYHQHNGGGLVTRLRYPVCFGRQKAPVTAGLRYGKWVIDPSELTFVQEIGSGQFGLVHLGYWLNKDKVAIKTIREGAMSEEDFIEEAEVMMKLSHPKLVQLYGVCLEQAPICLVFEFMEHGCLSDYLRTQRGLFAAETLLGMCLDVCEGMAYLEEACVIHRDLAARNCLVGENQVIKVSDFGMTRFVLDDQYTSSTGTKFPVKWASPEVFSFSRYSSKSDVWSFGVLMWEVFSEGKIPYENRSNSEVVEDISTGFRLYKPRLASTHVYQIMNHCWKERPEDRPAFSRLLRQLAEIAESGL
# [24] = target: Tyrosine-protein kinase Blk (Homo sapiens, UniProt P51451); test: Inhibition of Blk (unknown origin) after 1 hr by HTRF assay; method in brief: as §2
# [25] = target: T1, Tyrosine-protein kinase BTK; test: Inhibition of Btk in human Ramos cells assessed as inhibition of PLC-gamma2 phosphorylation at Tyr1217 after 1 hr by Western blot analysis; assay type: cell-based
# [26] = target: T2, Epidermal growth factor receptor; settings: 5 nM
# Mus musculus = test: Toxicity in CB17 SCID mouse xenografted with human DOHH2 cells assessed as body weight fluctuations at 10 mg/kg, iv qd administered for 14 days measured over 14 days of compound treatment; assay type: organism-based, DOHH-2; set-up: dose 10 mg/kg, route intravenous; settings: in vivo, 336 h
# Method in brief: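 Female CB17/SCID mice carried subcutaneous DoHH2 xenografts (5 × 10⁶ cells injected), randomised at ~167 mm³ mean tumour volume into four groups (n = 6/group). Compound was given intravenously via the tail vein once daily for 14 consecutive days. Body weights were tracked over time throughout the study.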
# [27] = Plasma concentration in CB17 SCID mouse xenografted with human DOHH2 cells at 10 mg/kg, iv qd administered for 14 days measured at 2 hrs post last dose; assay type: ADME, organism-based, DOHH-2; set-up: dose 10 mg/kg, route intravenous
# Method in brief: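 Female CB17/SCID mice were given 5 × 10⁶ DoHH2 cells subcutaneously. When tumours averaged ~167 mm³, mice were randomised into four groups (n = 6/group). Dosing was by tail-vein injection once daily for 14 consecutive days. Plasma compound levels were determined at 2 and 24 h after the final dose.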
compound,measurement,setting,value
C=CC(=O)NCC(=O)Nc1cccc(Nc2ncc(NC(=O)c3cc(NC(=O)c4cccc(C(F)(F)F)c4)ccc3C)cn2)c1,microsomal CLint,[1],28.1 µL/min/mg
same,inhibition,[2],Active
same,half-life,[3],35.4 min
same,IC50,[4],7 nM
same,CLH,[5],49.8 mL/min/kg
same,half-life,[6],36 min
same,IC50,[7],7 nM
same,IC50,[8],1.4 nM
same,Vd,[9],0.13 L/kg
same,GI50,"[10]; Homo sapiens, Pfeiffer, 72 h",8 nM
same,IC50,[11],< 4.4 nM
same,GI50,"[12]; Homo sapiens, DOHH-2, 72 h",40 nM
same,IC50,[13],3.3 nM
same,GI50,"[14]; Homo sapiens, SU-DHL-6, 72 h",43 nM
same,GI50,WSU-NHL,29 nM
same,IC50,[15],13 nM
same,Activity,[16],Active
same,IC50,[17],0.71 nM
same,solubility,[18],2.23 µM
same,clearance,[19],11.5 mL/min/kg
same,IC50,[20],6370 nM
same,"remaining at 24 h, 1 µM",[21],99%
same,IC50,[22],6.3 nM
same,IC50,[23],> 30000 nM
same,IC50,[24],4.2 nM
same,IC50,[25],13 nM
Nc1cccc(Nc2ncc(NC(=O)c3cc(NC(=O)c4cccc(C(F)(F)F)c4)ccc3F)cn2)c1,IC50,[11],47 nM
Cc1ccc(NC(=O)c2cccc(C(F)(F)F)c2)cc1C(=O)Nc1cnc(NC2CC2)nc1,IC50,[11],2150 nM
Cc1ccc(NC(=O)c2cccc(C(F)(F)F)c2)cc1C(=O)Nc1cnc(Nc2cccc(F)c2)nc1,IC50,[11],52 nM
Cc1ccc(NC(=O)c2ccc(C(F)(F)F)cc2)cc1C(=O)Nc1cnc(Nc2cccc(N)c2)nc1,IC50,[11],25 nM
Cc1ccc(NC(=O)c2cccc(Cl)c2)cc1C(=O)Nc1cnc(Nc2cccc(N)c2)nc1,IC50,[11],20 nM
C/C=C/C(=O)Nc1cccc(Nc2ncc(NC(=O)c3cc(NC(=O)c4cccc(C(F)(F)F)c4)ccc3C)cn2)c1,IC50,[11],36 nM
Cc1ccc(NC(=O)c2ccc(Cl)c(C(F)(F)F)c2)cc1C(=O)Nc1cnc(Nc2cccc(N)c2)nc1,IC50,[11],9 nM
Cc1ccc(NC(=O)c2ccc3ccccc3c2)cc1C(=O)Nc1cnc(Nc2cccc(N)c2)nc1,IC50,[11],39 nM
C=CC(=O)Nc1cccc(Nc2ncc(NC(=O)c3cc(NC(=O)c4ccc(Cl)c(C(F)(F)F)c4)ccc3C)cn2)c1,IC50,[11],11 nM
Cc1ccc(NC(=O)c2cccc(C(F)(F)F)c2)cc1C(=O)Nc1cnc(Nc2cccc(NC(=O)/C=C/CN(C)C)c2)nc1,IC50,[11],15 nM
Cc1ccc(NC(=O)c2cccc(C(F)(F)F)c2)cc1C(=O)Nc1cnc(Nc2cccc(NC(=O)CCl)c2)nc1,IC50,[11],15 nM
CCC(=O)N(C(=O)CC)c1cccc(Nc2ncc(NC(=O)c3cc(NC(=O)c4cccc(C(F)(F)F)c4)ccc3C)cn2)c1,IC50,[11],1410 nM
Cc1ccc(NC(=O)c2cccc(C(F)(F)F)c2)cc1C(=O)Nc1cnc(Nc2cccc(N)c2)nc1,IC50,[11],14 nM
CCC(=O)Nc1ccc(C)c(C(=O)Nc2cnc(Nc3cccc(N)c3)nc2)c1,IC50,[11],8560 nM
Cc1ccc(NC(=O)Nc2cccc(C(F)(F)F)c2)cc1C(=O)Nc1cnc(Nc2cccc(N)c2)nc1,IC50,[11],63 nM
CCNc1ncc(NC(=O)c2cc(NC(=O)c3cccc(C(F)(F)F)c3)ccc2C)cn1,IC50,[11],1110 nM
Nc1cccc(Nc2ncc(NC(=O)c3cccc(NC(=O)c4cccc(C(F)(F)F)c4)c3)cn2)c1,IC50,[11],233 nM
Cc1ccc(NC(=O)c2cccc(C(F)(F)F)c2)cc1C(=O)Nc1cnc(Nc2ccc(N)cc2)nc1,IC50,[11],8 nM
COc1cccc(Nc2ncc(NC(=O)c3cc(NC(=O)c4cccc(C(F)(F)F)c4)ccc3C)cn2)c1,IC50,[11],53 nM
C=CC(=O)N(C(=O)C=C)c1cccc(Nc2ncc(NC(=O)c3cc(NC(=O)c4cccc(C(F)(F)F)c4)ccc3C)cn2)c1,IC50,[11],208 nM
Cc1ccc(NC(=O)c2cccc(C(F)(F)F)c2)cc1C(=O)Nc1cnc(Nc2cccc(NC(=O)CCN(C)C)c2)nc1,IC50,[11],14 nM
CCC(=O)Nc1cccc(Nc2ncc(NC(=O)c3cc(NC(=O)c4cccc(C(F)(F)F)c4)ccc3C)cn2)c1,inhibition,[2],inactive
same,IC50,[11],15 nM
Cc1ccc(NC(=O)c2cccc(N(C)C)c2)cc1C(=O)Nc1cnc(Nc2cccc(N)c2)nc1,IC50,[11],47 nM
C=CC(=O)Nc1cccc(Nc2ncc(NC(=O)c3cc(NC(=O)c4cccc(F)c4)ccc3C)cn2)c1,IC50,[11],48 nM
Cc1ccc(NC(=O)C2CC2)cc1C(=O)Nc1cnc(Nc2cccc(N)c2)nc1,IC50,[11],4950 nM
Nc1cccc(Nc2ncc(NC(=O)c3cc(NC(=O)c4cccc(C(F)(F)F)c4)ccc3Cl)cn2)c1,IC50,[11],11 nM
Cc1ccc(NC(=O)c2cccc(C(F)(F)F)c2)cc1C(=O)Nc1cnc(Nc2cccc(C(F)(F)F)c2)nc1,IC50,[11],304 nM
Cc1ccc(NC(=O)c2cc(Cl)cc(C(F)(F)F)c2)cc1C(=O)Nc1cnc(Nc2cccc(N)c2)nc1,IC50,[11],18 nM
Nc1cccc(Nc2ncc(NC(=O)c3cccc(C(=O)Nc4cccc(C(F)(F)F)c4)c3)cn2)c1,IC50,[11],45 nM
Cc1ccc(NC(=O)c2cccc(F)c2)cc1C(=O)Nc1cnc(Nc2cccc(N)c2)nc1,IC50,[11],166 nM
C=CC(=O)Nc1cccc(Nc2ncc(NC(=O)c3cc(NC(=O)c4ccc5ccccc5c4)ccc3C)cn2)c1,IC50,[11],22 nM
Cc1ccc(NC(=O)c2cccc(C(F)(F)F)c2)cc1C(=O)Nc1cnc(N)nc1,IC50,[11],3420 nM
Cc1ccc(NC(=O)/C=C/c2ccccc2)cc1C(=O)Nc1cnc(Nc2cccc(N)c2)nc1,IC50,[11],24 nM
Cc1ccc(NC(=O)c2cccc(C(F)(F)F)c2)cc1C(=O)Nc1cnc(Nc2cccc(NC(=O)Cn3sc4ccccc4c3=O)c2)nc1,IC50,[11],18 nM
C=CC(=O)N1CCC[C@@H](n2nc(-c3ccc(Oc4ccccc4)cc3)c3c(N)ncnc32)C1 [IBRUTINIB],inhibition,[26],Active
same,GI50,[10],2 nM
same,GI50,[12],410 nM
same,GI50,[14],580 nM
same,Activity,Mus musculus,Non-toxic
same,concentration at 2 h,[27],479 ng/mL
C=CS(=O)(=O)Nc1cccc(Nc2ncc(NC(=O)c3cc(NC(=O)c4cccc(C(F)(F)F)c4)ccc3C)cn2)c1,IC50,[11],16 nM
Cc1ccc(NC(=O)c2cccc(C(F)(F)F)c2)cc1C(=O)Nc1cnc(Nc2ccccc2)nc1,IC50,[11],133 nM
